Measurements reported in ChEMBL document CHEMBL2331117 (J Med Chem, 2013).
pIC50: −log10 of the molar value.

How the values were obtained:
[1] = tested on: Mus musculus; test: In vivo inhibition of mTORC1-mediated phosphorylation of p70S6K at […] in human PC3 cells xenografted into athymic nude mouse at 100 mg/kg, po after 16 hrs by Western blotting analysis relative to control; assay type: functional; details: PC-3, 16 h
Outline: (§1)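 PC-3 cells grown in DMEM with 20% FBS were implanted subcutaneously at 3 × 10^6 cells in ice-cold HBSS into the hindflank of 5−8 week old male nude mice. At tumor size 200−500 mg, mice received a single oral dose of 100 mg/kg. Plasma and tumors were collected at 1, 4, 8, 16, 24 and 32 h. Tumor lysates from each group (n = 5) were pooled. Phospho-proteins were quantified by Western blot and normalized to α-tubulin.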

[2] = molecular target: Platelet-derived growth factor receptor beta (Homo sapiens, UniProt P09619); test: Inhibition of PDGFRbeta (unknown origin)
[3] = AUC (0 to infinity) in cynomolgus monkey at 3 mg/kg, po; assay type: ADME, organism-based, Macaca fascicularis; design: dose 3 mg/kg, route oral, time infinity; details: plasma
Outline: (§2)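 Single-dose PK: female athymic nude mice (10 mg/kg), female CD rats and male beagle dogs (3 mg/kg), male cynomolgus monkeys (3 mg/kg), given iv and by oral gavage. Solution in EPW (5% ethanol/45% PEG400/water), with 1:2 HCl (m/m) for mouse, rat and dog and 1:1.5 HCl (m/m) for monkey. Plasma levels followed over 24 h.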

[4] = molecular target: Receptor tyrosine-protein kinase erbB-2 (Homo sapiens, UniProt P04626); test: Inhibition of ERBB2 (unknown origin)
Outline: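 Part of a 141-protein-kinase selectivity panel run either in house or by an outside contract lab. IC50 is reported as the average of at least two determinations.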

[5] = Cmax in athymic nude mouse at 10 mg/kg, po; assay type: ADME, organism-based; design: dose 10 mg/kg, route oral; details: in vivo; outline: as §2
[6] = tested on: Mus musculus; test: In vivo inhibition of mTORC1-mediated phosphorylation of pS6 at (serine 240/244) in human MCF7 cells xenografted into athymic nude mouse at 100 mg/kg, po after 1 hr by Western blotting analysis relative to control; assay type: functional; details: MCF7, 1 h
Outline: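 MCF-7 cells (DMEM, 10% FBS) were implanted subcutaneously at 5 × 10^6 cells in 50% cold HBSS/50% growth-factor-reduced matrigel into the hindflank of 5−8 week old female nude mice. At tumor size 40−150 mg, mice received a single oral dose of 100 mg/kg. Tumor lysates were pooled per group. Phospho-AKT (S473, T308), p70S6K (T389), S6 (S240/244) and 4E-BP1 (T37/46) were measured by Western blot normalized to α-tubulin.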

[7] = molecular target: Hepatocyte growth factor receptor (Homo sapiens, UniProt P08581); test: Inhibition of MET (unknown origin)
[8] = tested on: Mus musculus; test: Inhibition of mTORC2-mediated phosphorylation of AKT at serine 473 in human PC3 cells xenografted into athymic nude mouse at 100 mg/kg, po after 1 hr by Western blotting analysis relative to control; assay type: functional; details: PC-3, 1 h
Outline: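 PC-3 cells (3 × 10^6, in ice-cold HBSS) were implanted subcutaneously in the hindflank of 5–8 week old male nude mice. At 200–500 mg tumour size, mice received a single oral dose. Tumours were collected at set times after dosing, homogenised and pooled per group (n=5). pAKT S473 was measured by Western blot and normalised to α-tubulin.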

[9] = AUC (0 to infinity) in CD rat at 3 mg/kg, iv; assay type: ADME, organism-based; design: time infinity, dose 3 mg/kg, route intravenous; details: plasma; outline: as §2
[10] = Drug uptake in tumor of athymic mouse xenografted with human MCF7 cells at 100 mg/kg, po after 16hrs; assay type: ADME, organism-based, Neoplasm; design: dose 100 mg/kg, route oral; details: read-out: Drug uptake
[11] = Metabolic stability in monkey liver microsomes after 30 mins; assay type: ADME, Macaca mulatta, Microsome; details: rhesus monkey, read-out: Stability
[12] = Cmax in CD rat at 3 mg/kg, iv; assay type: ADME, organism-based; design: dose 3 mg/kg, route intravenous; details: in vivo; outline: as §2
[13] = Plasma concentration in athymic mouse plasma xenografted with human PC3 cells at 100 mg/kg, po after 1 hr; assay type: ADME, organism-based, PC-3; design: dose 100 mg/kg, route oral
[14] = Plasma protein binding in human at 5 uM; assay type: ADME, cell-free; details: read-out: PPB (converted)
[15] = molecular target: Casein kinase II (Homo sapiens, UniProt P19784+P67870+P68400); test: Inhibition of CK2 (unknown origin); assay type: protein-complex assay
[16] = tested on: Mus musculus; test: In vivo inhibition of mTORC2-mediated phosphorylation of AKT at serine 473 in human PC3 cells xenografted into athymic nude mouse at 100 mg/kg, po after 32 hrs by Western blotting analysis relative to control; assay type: functional; details: PC-3, 32 h; outline: as §1
[17] = Tmax in cynomolgus monkey at 3 mg/kg, po; assay type: ADME, organism-based, Macaca fascicularis; design: dose 3 mg/kg, route oral; details: in vivo
[18] = molecular target: Cytochrome P450 3A4 (Homo sapiens, UniProt P08684); test: Induction of CYP3A4 (unknown origin); assay type: ADME
[19] = molecular target: T1, Cytochrome P450 2C8 (Homo sapiens, UniProt P10632); test: Inhibition of CYP2C8 (unknown origin); assay type: ADME
T1 sequence (P10632 whole entry): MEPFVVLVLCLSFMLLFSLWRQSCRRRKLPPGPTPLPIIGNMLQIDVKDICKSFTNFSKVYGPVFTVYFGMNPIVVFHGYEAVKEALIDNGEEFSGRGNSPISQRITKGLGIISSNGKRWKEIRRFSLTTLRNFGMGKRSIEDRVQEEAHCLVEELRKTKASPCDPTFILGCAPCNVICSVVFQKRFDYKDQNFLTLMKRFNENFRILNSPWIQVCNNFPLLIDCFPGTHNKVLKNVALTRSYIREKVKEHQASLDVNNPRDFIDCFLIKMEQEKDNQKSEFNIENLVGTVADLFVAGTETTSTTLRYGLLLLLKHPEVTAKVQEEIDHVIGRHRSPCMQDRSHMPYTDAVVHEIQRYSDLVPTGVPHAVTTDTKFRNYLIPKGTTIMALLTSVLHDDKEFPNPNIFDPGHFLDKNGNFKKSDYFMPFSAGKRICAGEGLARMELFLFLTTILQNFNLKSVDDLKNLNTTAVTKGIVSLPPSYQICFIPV

[20] = tested on: Mus musculus; test: In vivo inhibition of mTORC1-mediated phosphorylation of 4EBP1 at ([…]) in human MCF7 cells xenografted into athymic nude mouse at 100 mg/kg, po after 32 hrs by Western blotting analysis relative to control; assay type: functional; details: MCF7, 32 h
[21] = Metabolic stability in rat liver microsomes after 30 mins; assay type: ADME, Microsome; details: read-out: Stability
[22] = Tmax in Beagle dog at 3 mg/kg, po; assay type: ADME, organism-based, Canis lupus familiaris; design: dose 3 mg/kg, route oral; details: in vivo
[23] = Plasma protein binding in dog at 5 uM; assay type: ADME, cell-free, Canis lupus familiaris; details: read-out: PPB (converted)
[24] = Cmax in cynomolgus monkey at 3 mg/kg, iv; assay type: ADME, organism-based, Macaca fascicularis; design: dose 3 mg/kg, route intravenous; details: in vivo; outline: as §2
[25] = tested on: Mus musculus; test: In vivo inhibition of mTORC2-mediated phosphorylation of AKT at serine 473 in human PC3 cells xenografted into athymic nude mouse at 100 mg/kg, po after 8 hrs by Western blotting analysis relative to control; assay type: functional; details: PC-3, 8 h; outline: as §1
[26] = tested on: Mus musculus; test: In vivo inhibition of mTORC1-mediated phosphorylation of pS6 at (serine 240/244) in human PC3 cells xenografted into athymic nude mouse at 100 mg/kg, po after 32 hrs by Western blotting analysis relative to control; assay type: functional; details: PC-3, 32 h; outline: as §1
[27] = Cmax in Beagle dog at 3 mg/kg, po; assay type: ADME, organism-based, Canis lupus familiaris; design: dose 3 mg/kg, route oral; details: in vivo; outline: as §2
[28] = molecular target: Proto-oncogene tyrosine-protein kinase Src (Homo sapiens, UniProt P12931); test: Inhibition of SRC (unknown origin)
Proto-oncogene tyrosine-protein kinase Src, sequence (P12931 2-536 limits assumed): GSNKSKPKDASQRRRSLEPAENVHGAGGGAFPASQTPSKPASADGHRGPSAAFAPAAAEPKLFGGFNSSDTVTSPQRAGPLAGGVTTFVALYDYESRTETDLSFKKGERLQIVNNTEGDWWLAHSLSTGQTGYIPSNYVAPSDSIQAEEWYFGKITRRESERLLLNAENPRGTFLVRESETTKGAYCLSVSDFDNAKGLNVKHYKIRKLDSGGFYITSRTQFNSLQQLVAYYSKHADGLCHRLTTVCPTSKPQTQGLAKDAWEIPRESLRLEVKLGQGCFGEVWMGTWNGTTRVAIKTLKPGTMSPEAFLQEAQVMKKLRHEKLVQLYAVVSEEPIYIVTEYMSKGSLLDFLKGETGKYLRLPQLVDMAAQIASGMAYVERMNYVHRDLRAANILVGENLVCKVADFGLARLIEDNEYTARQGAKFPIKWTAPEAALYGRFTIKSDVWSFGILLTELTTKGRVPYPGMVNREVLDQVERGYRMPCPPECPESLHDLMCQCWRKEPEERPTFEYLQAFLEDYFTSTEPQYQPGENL

Casein kinase II, sequence (P67870 whole entry): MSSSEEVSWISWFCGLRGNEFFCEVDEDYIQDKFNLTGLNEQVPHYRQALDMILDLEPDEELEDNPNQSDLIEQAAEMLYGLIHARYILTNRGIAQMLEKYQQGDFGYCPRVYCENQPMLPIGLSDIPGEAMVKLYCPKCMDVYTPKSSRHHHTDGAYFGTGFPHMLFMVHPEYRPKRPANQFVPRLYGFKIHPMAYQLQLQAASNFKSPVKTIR
Casein kinase II, sequence (P68400 whole entry): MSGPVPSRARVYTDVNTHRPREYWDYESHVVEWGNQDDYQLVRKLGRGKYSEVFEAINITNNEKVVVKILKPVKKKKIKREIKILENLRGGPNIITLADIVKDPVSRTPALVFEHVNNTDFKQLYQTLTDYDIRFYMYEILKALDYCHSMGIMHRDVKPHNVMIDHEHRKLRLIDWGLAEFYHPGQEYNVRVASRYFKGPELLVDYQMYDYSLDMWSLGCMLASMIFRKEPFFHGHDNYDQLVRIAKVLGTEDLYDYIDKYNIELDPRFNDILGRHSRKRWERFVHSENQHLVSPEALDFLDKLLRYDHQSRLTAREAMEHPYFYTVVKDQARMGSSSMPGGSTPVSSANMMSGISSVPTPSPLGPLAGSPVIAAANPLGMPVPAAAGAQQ
Casein kinase II, sequence (P19784 whole entry): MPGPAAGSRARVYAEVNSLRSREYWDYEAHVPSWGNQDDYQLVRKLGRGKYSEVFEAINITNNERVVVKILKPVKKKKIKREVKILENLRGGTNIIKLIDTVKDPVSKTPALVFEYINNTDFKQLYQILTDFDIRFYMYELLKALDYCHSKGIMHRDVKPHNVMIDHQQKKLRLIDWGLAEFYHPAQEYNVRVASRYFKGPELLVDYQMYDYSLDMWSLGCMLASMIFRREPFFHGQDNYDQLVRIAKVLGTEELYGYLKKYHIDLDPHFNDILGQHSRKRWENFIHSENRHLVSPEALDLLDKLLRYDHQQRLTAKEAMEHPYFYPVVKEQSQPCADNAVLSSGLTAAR
Hepatocyte growth factor receptor, sequence (P08581 whole entry): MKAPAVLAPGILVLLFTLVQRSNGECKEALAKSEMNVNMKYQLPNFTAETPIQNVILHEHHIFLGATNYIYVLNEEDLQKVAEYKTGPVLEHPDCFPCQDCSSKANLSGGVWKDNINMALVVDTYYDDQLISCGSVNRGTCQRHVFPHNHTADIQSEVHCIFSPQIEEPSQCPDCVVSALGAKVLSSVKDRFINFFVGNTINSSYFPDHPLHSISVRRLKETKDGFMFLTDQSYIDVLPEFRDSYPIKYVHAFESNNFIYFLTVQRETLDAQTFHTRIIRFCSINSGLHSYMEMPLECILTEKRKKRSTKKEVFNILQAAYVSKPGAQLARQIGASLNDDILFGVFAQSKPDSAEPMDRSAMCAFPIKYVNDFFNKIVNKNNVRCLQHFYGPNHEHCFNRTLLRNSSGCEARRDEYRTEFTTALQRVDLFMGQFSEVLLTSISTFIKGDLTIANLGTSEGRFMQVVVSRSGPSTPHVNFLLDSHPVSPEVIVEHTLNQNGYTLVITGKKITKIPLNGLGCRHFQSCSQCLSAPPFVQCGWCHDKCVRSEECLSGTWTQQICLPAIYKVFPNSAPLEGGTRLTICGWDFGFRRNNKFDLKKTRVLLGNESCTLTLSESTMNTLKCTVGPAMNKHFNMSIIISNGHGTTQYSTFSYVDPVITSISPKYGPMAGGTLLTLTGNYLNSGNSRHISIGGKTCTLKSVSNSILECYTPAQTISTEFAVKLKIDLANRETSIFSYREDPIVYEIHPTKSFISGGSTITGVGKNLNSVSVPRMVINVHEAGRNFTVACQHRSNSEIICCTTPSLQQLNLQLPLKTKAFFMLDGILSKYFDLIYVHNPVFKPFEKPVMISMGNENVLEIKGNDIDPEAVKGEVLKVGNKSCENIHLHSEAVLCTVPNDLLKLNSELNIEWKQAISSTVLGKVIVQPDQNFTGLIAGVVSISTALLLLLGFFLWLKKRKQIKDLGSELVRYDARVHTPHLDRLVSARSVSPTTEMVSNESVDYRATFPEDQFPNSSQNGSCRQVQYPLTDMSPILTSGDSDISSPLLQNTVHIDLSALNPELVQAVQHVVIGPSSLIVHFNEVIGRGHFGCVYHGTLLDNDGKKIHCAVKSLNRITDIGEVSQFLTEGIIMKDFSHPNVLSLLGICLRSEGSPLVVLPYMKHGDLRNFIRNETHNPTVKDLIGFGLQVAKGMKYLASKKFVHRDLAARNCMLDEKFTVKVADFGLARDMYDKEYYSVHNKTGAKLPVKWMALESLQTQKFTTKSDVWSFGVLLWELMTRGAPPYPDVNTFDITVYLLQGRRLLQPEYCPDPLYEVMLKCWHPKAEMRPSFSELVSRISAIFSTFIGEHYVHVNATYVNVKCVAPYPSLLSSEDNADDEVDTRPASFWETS
Platelet-derived growth factor receptor beta, sequence (P09619 whole entry): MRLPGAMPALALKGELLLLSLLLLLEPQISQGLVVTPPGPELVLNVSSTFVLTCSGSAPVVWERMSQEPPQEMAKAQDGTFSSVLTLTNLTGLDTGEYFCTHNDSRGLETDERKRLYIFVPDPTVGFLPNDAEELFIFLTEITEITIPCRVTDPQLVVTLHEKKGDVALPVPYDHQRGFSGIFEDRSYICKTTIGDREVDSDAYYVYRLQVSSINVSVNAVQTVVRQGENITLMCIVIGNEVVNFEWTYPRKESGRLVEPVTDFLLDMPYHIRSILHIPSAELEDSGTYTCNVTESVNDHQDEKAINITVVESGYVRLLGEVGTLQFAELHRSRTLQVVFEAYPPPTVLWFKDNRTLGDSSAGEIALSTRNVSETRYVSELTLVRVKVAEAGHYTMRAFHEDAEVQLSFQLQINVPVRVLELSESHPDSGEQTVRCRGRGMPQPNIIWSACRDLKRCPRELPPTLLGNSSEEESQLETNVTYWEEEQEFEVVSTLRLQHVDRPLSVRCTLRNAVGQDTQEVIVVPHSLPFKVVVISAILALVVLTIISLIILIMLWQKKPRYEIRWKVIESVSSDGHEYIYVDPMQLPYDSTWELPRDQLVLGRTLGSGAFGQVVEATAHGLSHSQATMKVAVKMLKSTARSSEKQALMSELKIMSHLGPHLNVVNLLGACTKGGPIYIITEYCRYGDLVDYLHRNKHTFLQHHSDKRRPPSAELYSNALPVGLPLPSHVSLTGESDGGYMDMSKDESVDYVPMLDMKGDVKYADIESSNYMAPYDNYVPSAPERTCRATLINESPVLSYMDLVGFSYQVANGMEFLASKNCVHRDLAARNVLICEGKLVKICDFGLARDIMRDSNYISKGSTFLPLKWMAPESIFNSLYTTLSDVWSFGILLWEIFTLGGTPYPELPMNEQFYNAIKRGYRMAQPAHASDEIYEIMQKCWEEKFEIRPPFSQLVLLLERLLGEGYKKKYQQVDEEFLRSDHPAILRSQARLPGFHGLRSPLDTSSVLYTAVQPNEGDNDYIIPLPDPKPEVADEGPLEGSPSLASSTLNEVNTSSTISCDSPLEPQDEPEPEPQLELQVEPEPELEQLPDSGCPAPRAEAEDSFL
Cytochrome P450 3A4, sequence (P08684 whole entry): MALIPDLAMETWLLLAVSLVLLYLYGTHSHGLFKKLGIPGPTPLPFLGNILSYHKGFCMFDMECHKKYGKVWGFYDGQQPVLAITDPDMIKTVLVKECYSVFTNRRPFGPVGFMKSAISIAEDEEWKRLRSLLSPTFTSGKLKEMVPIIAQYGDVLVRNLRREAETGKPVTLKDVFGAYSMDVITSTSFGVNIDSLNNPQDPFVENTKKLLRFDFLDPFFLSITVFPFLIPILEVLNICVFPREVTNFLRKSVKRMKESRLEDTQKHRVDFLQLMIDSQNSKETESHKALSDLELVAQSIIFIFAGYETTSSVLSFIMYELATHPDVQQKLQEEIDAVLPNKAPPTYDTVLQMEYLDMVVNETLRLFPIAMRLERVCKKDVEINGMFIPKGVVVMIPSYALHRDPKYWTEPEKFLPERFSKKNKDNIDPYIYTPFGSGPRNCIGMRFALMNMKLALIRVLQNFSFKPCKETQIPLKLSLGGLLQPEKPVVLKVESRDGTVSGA

## Cc1c(C(=O)N2CCOc3ccc(-c4ccc(N)nc4)cc3C2)ccc(S(C)(=O)=O)c1F
[1]
  inhibition in vivo at 100 mg/kg: 66%
[2]
  pIC50: < 5.46
[3]
  AUC(0-inf): 700 nM·h
[4]
  pIC50: < 5.46
[5]
  Cmax: 1.3 µM
[6]
  inhibition in vivo at 100 mg/kg: 96%
[7]
  pIC50: < 5.46
[8]
  inhibition in vivo at 100 mg/kg: 88%
[9]
  AUC(0-inf): 3720 nM·h
[10]
  concentration at 16 h: 2.74 µM
[11]
  remaining at 0.5 h: 65%
[12]
  Cmax: 4.12 µM
[13]
  concentration at 1 h: 32.6 µM
[14]
  fraction unbound at 5 µM: 0.14
[15]
  pIC50: < 5.00
[16]
  inhibition in vivo at 100 mg/kg: 10%
[17]
  Tmax: 2 h
[18]
  Activity: 50 µM
[19]
  INH: > 20 µM
[20]
  inhibition in vivo at 100 mg/kg: 3%
[21]
  remaining at 0.5 h: 78%
[22]
  Tmax: 1 h
[23]
  fraction unbound at 5 µM: 0.11
[24]
  Cmax: 0.95 µM
[25]
  inhibition in vivo at 100 mg/kg: 83%
[26]
  inhibition in vivo at 100 mg/kg: -20%
[27]
  Cmax: 1.66 µM
[28]
  pIC50: < 5.46
